Results: article PMC6830765 (Innate Immunity, 2017)

Key:
MTT assay, CHME3 = format: cell-based, human; details: human, CHME3 microglia cells
In short: (§1)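 MTT (thiazolyl blue tetrazolium bromide) assay on LPS-inflamed CHME3 or SVG cells, fourth passage. […] Read-out is percent viable cells, plus a growth-inhibitory IC50 (concentration halving cell growth) for each cell line.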

human microglia (CHME3) = assay: MTT assay, CHME3; format: cell-based; details: Homo sapiens, Microglia, read-out: IC50, half concentration of druggable compound to inhibit cell growth
In short: as §1

IFN-γ [1] = assay: IFN-γ ELISA, LPS-treated SVG; format: cell-based, human; details: selected dose
In short: (§2)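 Human microglia (CHME3) and astrocyte (SVG) lines at fourth passage, inflamed with LPS. […] IL-12 or IFN-γ released into the extracellular medium was quantified with human ELISA kits 12 and 24 h after drug treatment. Controls were inflamed untreated cells and market-drug (Disprin)-treated cells.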

[2] = tested on: astrocyte (SVG) cell-line; assay: MTT assay, SVG; format: cell-based, human; details: Homo sapiens, Astrocyte, read-out: IC50, half concentration of druggable compound to inhibit cell growth
In short: as §1

MTT assay, SVG = format: cell-based, human; details: human, SVG astrocyte cells
In short: as §1

IFN-γ [3] = assay: IFN-γ ELISA, LPS-treated CHME3; format: cell-based, human; details: selected dose
In short: as §2

IL-12 [4] = assay: IL-12 ELISA, LPS-treated SVG; format: cell-based, human; details: selected dose
In short: as §2

IL-12 [5] = assay: IL-12 ELISA, LPS-treated CHME3; format: cell-based, human; details: selected dose
In short: as §2

SMILES: O=C(/C=C/C=C/c1ccc2c(c1)OCO2)N(CCCO[N+](=O)[O-])c1ccc(CO)cc1 [PA-3′k, 3-((2 E,4 E)-5-(benzo[d][1,3]dioxol-5-yl)-N-(4-(hydroxymethyl)phenyl)penta-2,4-dienamido)propyl nitrate]
- viability at 24 h (MTT assay, CHME3): 86.1 ± 2.57%
- IC50 (human microglia (CHME3)): 0.0678 µg/mL
- IFN-γ quantification (IFN-γ [1]; 12 h after drug treatment): 42.57 ± 3.58
- IFN-γ quantification (IFN-γ [1]; 24 h after drug treatment): 55.81 ± 2.89
- IC50 [2]: 0.0679 µg/mL
- viability at 24 h (MTT assay, SVG): 89.1 ± 1.96%
- IFN-γ quantification (IFN-γ [3]; 12 h after drug treatment): 46.35 ± 3.58
- IFN-γ quantification (IFN-γ [3]; 24 h after drug treatment): 54.86 ± 3.41
- IL-12 quantification (IL-12 [4]; 12 h after drug treatment): 88.11 ± 2.80
- IL-12 quantification (IL-12 [4]; 24 h after drug treatment): 96.37 ± 2.95
- IL-12 quantification (IL-12 [5]; 12 h after drug treatment): 81.68 ± 4.00
- IL-12 quantification (IL-12 [5]; 24 h after drug treatment): 101.88 ± 5.22
